Source: ChEMBL document CHEMBL1128270 (J Med Chem, 1995)
pIC50: −log10 of the molar value.

What was measured:
[1] = molecular target: Serotonin 2 (5-HT2) receptor (Rattus norvegicus, UniProt P30994+P08909+P14842); test: In vitro binding affinity measured on serotonin 5-hydroxytryptamine 2 receptor using [3H]ketanserin as radioligand.; type: protein assay
[2] = molecular target: T1, Adrenergic receptor alpha-1 (Rattus norvegicus, UniProt P15823+P23944+P43140); test: In vitro binding affinity measured on alpha-1 adrenergic receptor using [3H]prazosin as radioligand.; type: protein assay
T1 sequence (P15823 whole entry): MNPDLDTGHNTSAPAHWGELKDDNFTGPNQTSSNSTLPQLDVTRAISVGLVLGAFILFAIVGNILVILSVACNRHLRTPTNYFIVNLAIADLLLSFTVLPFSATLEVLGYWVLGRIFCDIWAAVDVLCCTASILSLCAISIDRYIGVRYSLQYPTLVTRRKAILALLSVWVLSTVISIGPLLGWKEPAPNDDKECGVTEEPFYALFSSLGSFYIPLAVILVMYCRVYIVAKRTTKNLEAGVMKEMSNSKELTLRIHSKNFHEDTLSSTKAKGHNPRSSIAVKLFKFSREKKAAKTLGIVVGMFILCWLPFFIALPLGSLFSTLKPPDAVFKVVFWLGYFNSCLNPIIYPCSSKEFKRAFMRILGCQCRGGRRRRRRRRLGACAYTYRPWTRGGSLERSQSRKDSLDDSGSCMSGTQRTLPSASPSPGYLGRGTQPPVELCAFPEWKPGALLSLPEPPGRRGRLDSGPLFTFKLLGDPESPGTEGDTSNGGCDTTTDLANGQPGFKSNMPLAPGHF
T1 sequence (P23944 whole entry): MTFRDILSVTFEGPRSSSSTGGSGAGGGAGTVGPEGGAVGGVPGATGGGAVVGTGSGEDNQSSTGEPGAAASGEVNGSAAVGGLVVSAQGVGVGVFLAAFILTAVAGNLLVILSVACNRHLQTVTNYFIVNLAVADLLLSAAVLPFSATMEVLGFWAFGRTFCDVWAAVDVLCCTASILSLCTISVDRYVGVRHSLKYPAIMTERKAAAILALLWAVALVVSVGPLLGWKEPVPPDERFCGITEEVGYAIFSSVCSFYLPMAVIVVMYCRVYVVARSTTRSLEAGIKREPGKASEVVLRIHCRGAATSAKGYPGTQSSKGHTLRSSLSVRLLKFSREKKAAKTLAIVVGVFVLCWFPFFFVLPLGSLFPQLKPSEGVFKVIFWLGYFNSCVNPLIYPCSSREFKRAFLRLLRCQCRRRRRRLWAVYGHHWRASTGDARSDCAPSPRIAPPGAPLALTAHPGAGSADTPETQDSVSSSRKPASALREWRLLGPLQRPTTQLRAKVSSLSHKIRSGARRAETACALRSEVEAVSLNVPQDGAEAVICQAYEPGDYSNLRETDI
T1 sequence (P43140 whole entry): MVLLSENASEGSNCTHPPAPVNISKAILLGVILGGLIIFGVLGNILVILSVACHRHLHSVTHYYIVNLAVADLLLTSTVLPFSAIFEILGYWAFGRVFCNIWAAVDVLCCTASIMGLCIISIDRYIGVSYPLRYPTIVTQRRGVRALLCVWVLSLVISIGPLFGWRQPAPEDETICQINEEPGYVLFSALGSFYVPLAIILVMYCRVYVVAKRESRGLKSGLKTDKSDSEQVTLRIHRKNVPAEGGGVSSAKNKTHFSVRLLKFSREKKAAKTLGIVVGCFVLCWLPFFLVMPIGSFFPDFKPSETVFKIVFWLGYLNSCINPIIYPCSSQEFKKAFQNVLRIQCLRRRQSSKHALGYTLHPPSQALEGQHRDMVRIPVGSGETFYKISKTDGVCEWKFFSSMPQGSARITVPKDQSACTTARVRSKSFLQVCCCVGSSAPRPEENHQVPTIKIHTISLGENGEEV

[3] = species on record: Cavia porcellus; test: Selectivity as the ratio of IC50 value against sigma receptor to that of 5-HT1A receptor.
How it was run: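 Ratio of the σ IC50 to the 5-HT1A IC50. For σ, a P2 membrane fraction was prepared from whole male guinea pig brain without cerebellum in 50 mM Tris-HCl pH 7.4. [3H]DTG was 0.90 nM final, incubated 90 min at 25 °C, then filtered and counted. IC50 values came from 7–9 concentrations in triplicate (EBDA).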

[4] = molecular target: T2, 5-hydroxytryptamine receptor 1A (Rattus norvegicus, UniProt P19327); test: In vitro binding affinity measured on serotonin 5-hydroxytryptamine 1A receptor using [3H]8-OH-DPAT as radioligand.
T2 sequence (P19327 whole entry): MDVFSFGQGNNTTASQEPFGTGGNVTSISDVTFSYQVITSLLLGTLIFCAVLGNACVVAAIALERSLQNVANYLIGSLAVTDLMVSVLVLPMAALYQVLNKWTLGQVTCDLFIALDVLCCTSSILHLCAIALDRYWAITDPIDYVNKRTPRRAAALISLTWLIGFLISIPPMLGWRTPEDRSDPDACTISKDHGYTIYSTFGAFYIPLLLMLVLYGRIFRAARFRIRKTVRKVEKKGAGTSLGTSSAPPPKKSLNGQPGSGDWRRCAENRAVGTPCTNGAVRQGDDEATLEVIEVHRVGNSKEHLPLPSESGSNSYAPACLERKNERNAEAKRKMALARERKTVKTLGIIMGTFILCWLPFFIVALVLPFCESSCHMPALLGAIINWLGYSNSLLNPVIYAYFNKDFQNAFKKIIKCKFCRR

[5] = molecular target: D(2) dopamine receptor (Rattus norvegicus, UniProt P61169); test: In vitro binding affinity measured on dopamine receptor D2 using [3H]spiroperidol as radioligand.
D(2) dopamine receptor, sequence (P61169 whole entry): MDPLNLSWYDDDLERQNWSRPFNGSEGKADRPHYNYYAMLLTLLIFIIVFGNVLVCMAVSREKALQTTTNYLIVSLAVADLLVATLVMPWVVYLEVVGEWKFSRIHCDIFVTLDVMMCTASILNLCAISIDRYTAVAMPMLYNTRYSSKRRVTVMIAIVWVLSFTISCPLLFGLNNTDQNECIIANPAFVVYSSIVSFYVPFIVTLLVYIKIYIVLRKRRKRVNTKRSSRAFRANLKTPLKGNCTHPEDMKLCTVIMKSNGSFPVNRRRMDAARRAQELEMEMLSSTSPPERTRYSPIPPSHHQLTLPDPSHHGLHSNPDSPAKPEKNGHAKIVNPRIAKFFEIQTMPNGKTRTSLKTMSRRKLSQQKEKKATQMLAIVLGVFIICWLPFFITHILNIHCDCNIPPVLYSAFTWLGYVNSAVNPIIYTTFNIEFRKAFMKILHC
How it was run: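 IC50 came from 7–9 drug concentrations in triplicate, over 2–4 independent experiments, analysed with EBDA. Specific binding exceeded 75% of total.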

[6] = Selectivity ratio of IC50 value against D-2 receptor to that of 5-HT1A receptor.
How it was run: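 Ratio of the D-2 IC50 to the 5-HT1A IC50. […] Each IC50 came from 7–9 concentrations in triplicate over 2–4 experiments (EBDA).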

[7] = molecular target: Serotonin 1a (5-HT1a) receptor/Adrenergic receptor alpha-1 (Rattus norvegicus) (UniProt P15823+P23944+P43140+P19327); test: Selectivity ratio of IC50 value against alpha-1 receptor to that of 5-HT1A receptor.; type: protein assay
How it was run: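 Ratio of the α1 IC50 to the 5-HT1A IC50 ([3H]-8-OH-DPAT, rat cortex). For α1, male Sprague-Dawley rat cortex membranes were prepared in 50 mM Tris-HCl pH 7.7 with 10 μM pargyline and 0.1% ascorbate.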

| Structure (SMILES) | IC50 [1] [nM] | IC50 [2] [nM] | Selectivity [3] | pIC50 [4] | pIC50 [5] | Selectivity [6] | Selectivity [7] |
| --- | --- | --- | --- | --- | --- | --- | --- |
| COc1ccc2c(c1)C(CCCN1CCN(c3ccccn3)CC1)=CCC2 | 146 | 152 | 3.9 | 7.20 | 6.11 | 12 | 2.4 |
| COc1ccccc1N1CCN(CCCCC2CCCc3c(OC)cccc32)CC1 (stereo not drawn) | – | 78.3 | – | 8.76 | 7.81 | 8.9 | 45 |
| COc1ccccc1N1CCN(CCCC2CCCc3c(OC)cccc32)CC1 (stereo not drawn) | 358 | 1.94 | – | 9.49 | – | – | – |
| COc1ccc2c(c1)C(CCCN1CCN(c3ccccc3OC)CC1)CCC2 (stereo not drawn) | 220 | 43.2 | – | 8.82 | 7.29 | – | – |
| COc1cccc2c1CCC/C2=C\CCN1CCN(c2ccccn2)CC1 | 417 | 72.2 | – | 9.46 | 6.82 | – | – |
| COc1ccccc1N1CCN(CCCC2=CCCc3c(OC)cccc32)CC1 | 770 | 32.3 | 3.8 | 8.06 | 7.76 | 2 | 3.7 |
| COc1ccccc1N1CCN(CCNC2CCCc3c(OC)cccc32)CC1 (stereo not drawn) | 3340 | 149 | 22 | 8.15 | 6.21 | 88 | 21 |
| COc1cccc2c1CCC=C2CCCN1CCN(c2cccc(C(F)(F)F)c2)CC1 | 2370 | 278 | – | 7.25 | 6.19 | 12 | 5 |
| COc1cccc2c1CCC=C2CCCN1CCN(c2ccccn2)CC1 | 205 | 123 | – | 8.85 | 6.92 | – | – |
| COc1cccc2c1CCCC2CCCN1CCN(c2ccccc2)CC1 (stereo not drawn) | 170 | 78.8 | – | 9.44 | 7.01 | – | – |
| COc1cccc2c1CCC=C2CCCN1CCN(c2ccccc2)CC1 | 204 | 49 | – | – | 6.52 | – | – |
| COc1ccc2c(c1)C(CCCN1CCN(c3ccccc3OC)CC1)=CCC2 | 391 | 24.5 | 114 | 8.70 | 7.04 | 45 | 12 |
| COc1ccc2c(c1)C(CCCN1CCN(c3ccccc3)CC1)=CCC2 | 119 | 157 | – | 6.83 | 6.11 | – | – |
| COc1cccc2c1CCCC2CCCN1CCN(c2cccc(C(F)(F)F)c2)CC1 (stereo not drawn) | – | 7170 | – | 6.84 | 6.33 | 3.2 | 49 |
| COc1ccccc1N1CCN(CCSC2CCCc3c(OC)cccc32)CC1 (stereo not drawn) | – | 120 | – | 8.97 | 8.11 | 7.3 | 111 |
| COc1ccccc1N1CCN(CCCC2CCCc3ccccc32)CC1 (stereo not drawn) | 155 | 0.14 | – | 9.41 | 7.61 | 63 | 0.36 |
| COc1ccc2c(c1)C(CCCN1CCN(c3cccc(C(F)(F)F)c3)CC1)CCC2 (stereo not drawn) | 391 | 2930 | 0.99 | 7.05 | 5.88 | 15 | 33 |

Next, values leading:

| IC50 [1] [nM] | IC50 [2] [nM] | Selectivity [3] | pIC50 [4] | pIC50 [5] | Selectivity [6] | Selectivity [7] | Structure (SMILES) |
| --- | --- | --- | --- | --- | --- | --- | --- |
| 329 | 78.5 | – | 8.05 | 7.29 | – | – | COc1ccc2c(c1)C(CCCCN1CCN(c3ccccc3OC)CC1)CCC2 (stereo not drawn) |
| 288 | 261 | 37 | 8.47 | 6.48 | 97 | 77 | COc1ccc2c(c1)C(CCCN1CCN(c3ccccn3)CC1)CCC2 (stereo not drawn) |
| 331 | 31.4 | – | 9.24 | 6.75 | – | – | COc1cccc2c1CCCC2CCCN1CCN(c2ccccn2)CC1 (stereo not drawn) |
| – | 96.2 | – | 7.89 | 5.23 | 455 | 7.4 | COc1ccccc1N1CCN(CCCCC2=CCCc3c(OC)cccc32)CC1 |
| – | 184 | – | 8.03 | 7.55 | 3 | 20 | COc1ccc2c(c1)C(CCCN1CCN(c3ccccc3)CC1)CCC2 (stereo not drawn) |
| 147 | 3.6 | 30 | 8.74 | 7.90 | 6.9 | 2 | COc1ccccc1N1CCN(CC/C=C2\CCCc3ccccc32)CC1 |
| 667 | 6 | 100 | 9.28 | 7.95 | 22 | 12 | COc1ccccc1N1CCN(CC/C=C2\CCCc3c(OC)cccc32)CC1 |
| 111 | 116 | 20 | 8.23 | 7.30 | 8.5 | 20 | COc1ccc2c(c1)C(SCCN1CCN(c3ccccc3OC)CC1)CCC2 (stereo not drawn) |
| 147 | 1.26 | – | 8.95 | 7.62 | – | – | COc1ccccc1N1CCN(CCCC2CCCc3ccsc32)CC1 (stereo not drawn) |
| 209 | 15.3 | – | 8.82 | 7.97 | – | – | COc1ccc2c(c1)C(CCCCN1CCN(c3ccccc3OC)CC1)=CCC2 |
| 1170 | 3070 | – | 6.86 | 5.89 | 9.4 | 22 | COc1ccc2c(c1)C(CCCN1CCN(c3cccc(C(F)(F)F)c3)CC1)=CCC2 |
